Activity calls are given as the source filed them. The calls are words filed in the database; no cut-off is given here.
Key:
[1] = biological target: Cannabinoid receptor 1 (Homo sapiens) (UniProt P21554); assay: Positive allosteric modulation of CB1 receptor (unknown origin) expressed in HEK293 cell membranes assessed as stimulation of [3H]CP55,940 binding after 60 mins by liquid scintillation counting analysis
Outline: (§1)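 Nonspecific binding was taken with 1 μM unlabeled CP55,940. Samples were filtered on GF/C and counted by scintillation. Runs were in duplicate, ≥3 experiments. α and KB came from nonlinear regression to the allosteric ternary complex model, with [A] and KA fixed.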

[2] = biological target: Cannabinoid receptor 1 (Homo sapiens) (UniProt P21554); assay: Antagonist activity CB1 receptor (unknown origin) expressed in HEK293 cell membranes assessed as inhibition of CP55,940-induced [35S]GTPgammaS binding after 60 mins by liquid scintillation counting analysis; type: functional
Outline: (§2)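 Wild-type CB1 HEK293 membranes (7.5 μg) were incubated 60 min at 30 °C in 50 mM Tris-HCl pH 7.4, 3 mM MgCl2, 0.2 mM EGTA, 100 mM NaCl, 0.1% BSA, 10 μM GDP and 0.1 nM [35S]GTPγS. CP55,940 was given at ≥9 concentrations (100 pM–100 μM), with or without modulator. Nonspecific binding was taken with 10 μM GTPγS. Samples were filtered and counted by scintillation. Runs were in duplicate, ≥3 experiments.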

[3] = biological target: Cannabinoid receptor 1 (Homo sapiens) (UniProt P21554); assay: Antagonist activity CB1 receptor (unknown origin) expressed in HEK293 cell membranes assessed as inhibition of [35S]GTPgammaS binding at 10 uM after 60 mins by liquid scintillation counting analysis; type: functional
Outline: (§3)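 Basal [35S]GTPγS binding was measured with no orthosteric agonist on wild-type CB1 HEK293 membranes (7.5 μg), 60 min at 30 °C. Buffer was Tris pH 7.4 with MgCl2, EGTA, NaCl and BSA, plus 5 μM GDP and 0.1 nM [35S]GTPγS, and modulator added. Nonspecific binding was taken with 10 μM GTPγS. Mock-transfected membranes gave the non-CB1 binding. Samples were filtered and counted by scintillation. Runs were in duplicate, ≥3 experiments; one-way ANOVA with Bonferroni test was applied.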

[4] = biological target: Cannabinoid receptor 1 (Homo sapiens) (UniProt P21554); assay: Antagonist activity CB1 receptor (unknown origin) expressed in HEK293 cell membranes assessed as inhibition of CP55,940-induced [35S]GTPgammaS binding at 1 uM after 60 mins by liquid scintillation counting analysis relative to control; type: functional; outline: as §2
[5] = biological target: Cannabinoid receptor 1 (Homo sapiens) (UniProt P21554); assay: Antagonist activity CB1 receptor (unknown origin) expressed in HEK293 cell membranes assessed as inhibition of CP55,940-induced [35S]GTPgammaS binding at 0.1 uM after 60 mins by liquid scintillation counting analysis (reference value: […] +/- […] fmol/mg); type: functional
[6] = biological target: Cannabinoid receptor 1 (Homo sapiens) (UniProt P21554); assay: Antagonist activity CB1 receptor (unknown origin) expressed in HEK293 cell membranes assessed as inhibition of [35S]GTPgammaS binding after 60 mins by liquid scintillation counting analysis; type: functional; outline: as §3
[7] = biological target: Cannabinoid receptor 1 (Homo sapiens) (UniProt P21554); assay: Allosteric modulation of CB1 receptor (unknown origin) expressed in HEK293 cell membranes assessed as stimulation of [3H]CP55,940 binding up to 32 uM after 60 mins by liquid scintillation counting analysis; outline: as §1
[8] = biological target: Cannabinoid receptor 1 (Homo sapiens) (UniProt P21554); assay: Antagonist activity CB1 receptor (unknown origin) expressed in HEK293 cell membranes assessed as inhibition of CP55,940-induced [35S]GTPgammaS binding at 10 uM after 60 mins by liquid scintillation counting analysis relative to control; type: functional; outline: as §2
[9] = biological target: Cannabinoid receptor 1 (Homo sapiens) (UniProt P21554); assay: Antagonist activity CB1 receptor (unknown origin) expressed in HEK293 cell membranes assessed as inhibition of CP55,940-induced [35S]GTPgammaS binding at 3.2 uM after 60 mins by liquid scintillation counting analysis relative to control; type: functional; outline: as §2

Sequence of Cannabinoid receptor 1 (Homo sapiens) (P21554 whole entry): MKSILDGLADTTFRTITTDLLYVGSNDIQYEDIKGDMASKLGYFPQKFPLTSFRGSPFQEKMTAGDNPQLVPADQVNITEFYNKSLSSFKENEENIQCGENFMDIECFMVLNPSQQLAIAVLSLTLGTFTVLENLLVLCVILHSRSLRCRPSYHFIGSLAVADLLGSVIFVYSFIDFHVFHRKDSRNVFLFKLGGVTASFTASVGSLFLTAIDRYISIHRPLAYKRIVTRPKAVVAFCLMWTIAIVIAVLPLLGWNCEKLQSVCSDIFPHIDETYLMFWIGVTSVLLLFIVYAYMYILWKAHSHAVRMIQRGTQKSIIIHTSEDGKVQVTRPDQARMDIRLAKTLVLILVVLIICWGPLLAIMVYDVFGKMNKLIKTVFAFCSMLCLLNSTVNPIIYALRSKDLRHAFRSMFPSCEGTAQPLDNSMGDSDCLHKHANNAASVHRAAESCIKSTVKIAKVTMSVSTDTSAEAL

CCc1c(C(=O)NCCc2ccc(N(C)C)cc2)[nH]c2ccc(Cl)cc12
Kb [1]: 207 nM

O=C(NCCc1ccc(N2CCCCC2)cc1)c1[nH]c2ccc(Cl)cc2c1CC1CCCCC1
Kb [1]: 2410 nM

CCc1c(C(=O)NCCc2ccc(N3CCCCC3)cc2)[nH]c2ccc(Cl)cc12
Kb [1]: 217 nM

CCCCCc1c(C(=O)NCCc2ccc(N(C)C)cc2)[nH]c2ccc(Cl)cc12
inhibition [2]: Dose-dependent effect
inhibition [3]: Active
Emax [4]: 36 fmol/mg
Emax [5]: 53.4 fmol/mg
inhibition [6]: Dose-dependent effect
Kb [1]: 167 nM

CCCCCc1c(C(=O)NCCc2ccc(Oc3ccccc3)cc2)[nH]c2ccc(Cl)cc12
Kb [1]: 2340 nM

CCCCCCCc1c(C(=O)NCCc2ccc(N3CCCCC3)cc2)[nH]c2ccc(Cl)cc12
Kb [1]: 651 nM

CCCCCc1c(C(=O)NC(CO)Cc2ccc(N(C)C)cc2)[nH]c2ccc(Cl)cc12 (stereo not given)
Kb [1]: 1020 nM

CN(C)c1ccc(CCNC(=O)c2cc3cc(Cl)ccc3o2)cc1
Activity [7]: inactive

O=C(NCCc1ccc(N2CCCCC2)cc1)c1cc2cc(Cl)ccc2o1
Activity [7]: inactive

CCc1c(C(=O)NCCc2ccc(N(C)C)cc2)oc2ccc(Cl)cc12
Kb [1]: 627 nM

CCCCCc1c(C(=O)NCc2ccc(N3CCCCC3)cc2)[nH]c2ccc(Cl)cc12
Activity [7]: inactive

CCCCCc1c(C(=O)NCCc2ccc(N3CCOCC3)cc2)[nH]c2ccc(Cl)cc12
inhibition [8]: Active
inhibition [2]: Dose-dependent effect
Emax [9]: 58.2 fmol/mg
Kb [1]: 508 nM

O=C(NCCc1ccc(N2CCCCC2)cc1)c1[nH]c2ccc(Cl)cc2c1Cc1ccccc1
Kb [1]: 1070 nM

CCc1c(C(=O)NCCc2ccc(N3CCCCC3)cc2)oc2ccc(Cl)cc12
inhibition [8]: Active
inhibition [2]: Dose-dependent effect
Emax [9]: 59.5 fmol/mg
Kb [1]: 2590 nM

CCCCCCCCCc1c(C(=O)NCCc2ccc(N3CCCCC3)cc2)[nH]c2ccc(Cl)cc12
inhibition [8]: Active
inhibition [2]: Dose-dependent effect
Emax [9]: 61.4 fmol/mg
Kb [1]: 260 nM

O=C(NCCc1ccc(N2CCCCC2)cc1)c1[nH]c2ccc(Cl)cc2c1-c1ccccc1
Activity [7]: inactive

— ChEMBL document CHEMBL2429762, “Structure-activity relationship study of indole-2-carboxamides identifies a potent allosteric modulator for the cannabinoid receptor 1 (CB1)” (J Med Chem, 2013)
